Several values for one entry are separate records, joined by “and”; a condition that tells them apart may be missing. Equal entries are not always repeated.
Test system: HEK-293T
Assay: Multiplex assay against HEK293T
Assay type: toxicity, cell-based
Settings: human, number of replicates 2
Procedure, shortened: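 Phenotypes for tubulin, mitochondrial mass and membrane permeability are expressed as per cents of healthy-nucleus cells. Cells were stained live at seeding with Hoechst33342, BioTracker Green Microtubule Cytoskeleton Dye, MitoTracker Red and Annexin V Alexa Fluor 680, then imaged after compound addition on a CQ1 microscope at 37°C and 5% CO2. Machine-learning gating in CellPathfinder separated Hoechst high-intensity objects from normal cells, divided normal cells by nuclear state (healthy, pyknosed, fragmented) and divided pyknosed cells into mitotic or apoptotic.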

[1] = 12 h, 1 µM, compound concentration 1 uM
[2] = 12 h, 10 µM, compound concentration 10 uM
[3] = 24 h, 1 µM, compound concentration 1 uM
[4] = 24 h, 10 µM, compound concentration 10 uM
[5] = 48 h, 1 µM, compound concentration 1 uM
[6] = 48 h, 10 µM, compound concentration 10 uM

## CSc1cc2c(cc1C(F)(F)F)N(C(=O)Nc1cccnc1)CC2
[1]
  Population Apoptotic (%): 48% and 46%
  Population Fragmented Nuclei (%): 2% and 3%
  Population Healthy Nuclei (%): 87% and 85%
  Population Hoechst High Intensity Objects (%): 4% and 5%
  Population Membrane Permeable-Phenotype (%): 4% and 3%
  Population Mitochondria Different-Phenotype (%): 9% and 18%
  Population Mitotic Cells (%): 51% and 53%
  Population Normal (%): 95% and 94%
  Population Pyknosed Nuclei (%): 10%
  Population Tubulin-Different-Phenotype (%): 41% and 47%
  Total Cell Count: 690 and 549
[2]
  Population Apoptotic (%): 51% and 43%
  Population Fragmented Nuclei (%): 5% and 2%
  Population Healthy Nuclei (%): 84%
  Population Hoechst High Intensity Objects (%): 5%
  Population Membrane Permeable-Phenotype (%): 3%
  Population Mitochondria Different-Phenotype (%): 5% and 14%
  Population Mitotic Cells (%): 48% and 56%
  Population Normal (%): 94%
  Population Pyknosed Nuclei (%): 9% and 12%
  Population Tubulin-Different-Phenotype (%): 39%
  Total Cell Count: 679 and 494
[3]
  Population Apoptotic (%): 25% and 42%
  Population Fragmented Nuclei (%): 5% and 4%
  Population Healthy Nuclei (%): 88% and 87%
  Population Hoechst High Intensity Objects (%): 6% and 5%
  Population Membrane Permeable-Phenotype (%): 2%
  Population Mitochondria Different-Phenotype (%): 3% and 6%
  Population Mitotic Cells (%): 74% and 57%
  Population Normal (%): 93% and 94%
  Population Pyknosed Nuclei (%): 5% and 8%
  Population Tubulin-Different-Phenotype (%): 27% and 31%
  Total Cell Count: 1189 and 774
[4]
  Population Apoptotic (%): 20% and 36%
  Population Fragmented Nuclei (%): 10% and 6%
  Population Healthy Nuclei (%): 85% and 87%
  Population Hoechst High Intensity Objects (%): 5% and 7%
  Population Membrane Permeable-Phenotype (%): 3% and 2%
  Population Mitochondria Different-Phenotype (%): 2% and 5%
  Population Mitotic Cells (%): 79% and 63%
  Population Normal (%): 94% and 92%
  Population Pyknosed Nuclei (%): 4% and 6%
  Population Tubulin-Different-Phenotype (%): 26% and 21%
  Total Cell Count: 1164 and 681
[5]
  Population Apoptotic (%): 5% and 7%
  Population Fragmented Nuclei (%): 14% and 9%
  Population Healthy Nuclei (%): 83% and 88%
  Population Hoechst High Intensity Objects (%): 9% and 10%
  Population Membrane Permeable-Phenotype (%): 6% and 4%
  Population Mitochondria Different-Phenotype (%): 0%
  Population Mitotic Cells (%): 94% and 92%
  Population Normal (%): 90% and 89%
  Population Pyknosed Nuclei (%): 2%
  Population Tubulin-Different-Phenotype (%): 14% and 17%
  Total Cell Count: 2977 and 1800
[6]
  Population Apoptotic (%): 5% and 6%
  Population Fragmented Nuclei (%): 20% and 12%
  Population Healthy Nuclei (%): 77% and 84%
  Population Hoechst High Intensity Objects (%): 9% and 7%
  Population Membrane Permeable-Phenotype (%): 7% and 6%
  Population Mitochondria Different-Phenotype (%): 0% and 1%
  Population Mitotic Cells (%): 94% and 93%
  Population Normal (%): 90% and 92%
  Population Pyknosed Nuclei (%): 1% and 2%
  Population Tubulin-Different-Phenotype (%): 11% and 13%
  Total Cell Count: 2869 and 1725

## COc1ccc(F)c(F)c1C(=O)c1cnc(NC2CCN(S(C)(=O)=O)CC2)nc1N [RG-547]
[1]
  Population Apoptotic (%): 71% and 70%
  Population Fragmented Nuclei (%): 1% and 3%
  Population Healthy Nuclei (%): 86% and 87%
  Population Hoechst High Intensity Objects (%): 8%
  Population Membrane Permeable-Phenotype (%): 4%
  Population Mitochondria Different-Phenotype (%): 21% and 18%
  Population Mitotic Cells (%): 28% and 29%
  Population Normal (%): 91%
  Population Pyknosed Nuclei (%): 11% and 8%
  Population Tubulin-Different-Phenotype (%): 57% and 48%
  Total Cell Count: 469 and 554
[2]
  Population Apoptotic (%): 62% and 82%
  Population Fragmented Nuclei (%): 3% and 4%
  Population Healthy Nuclei (%): 91% and 86%
  Population Hoechst High Intensity Objects (%): 8% and 11%
  Population Membrane Permeable-Phenotype (%): 2% and 1%
  Population Mitochondria Different-Phenotype (%): 24% and 33%
  Population Mitotic Cells (%): 37% and 17%
  Population Normal (%): 91% and 88%
  Population Pyknosed Nuclei (%): 5% and 8%
  Population Tubulin-Different-Phenotype (%): 59% and 65%
  Total Cell Count: 491 and 448
[3]
  Population Apoptotic (%): 86% and 67%
  Population Fragmented Nuclei (%): 3% and 5%
  Population Healthy Nuclei (%): 90% and 87%
  Population Hoechst High Intensity Objects (%): 5% and 7%
  Population Membrane Permeable-Phenotype (%): 5% and 3%
  Population Mitochondria Different-Phenotype (%): 8% and 9%
  Population Mitotic Cells (%): 13% and 32%
  Population Normal (%): 94% and 92%
  Population Pyknosed Nuclei (%): 5% and 7%
  Population Tubulin-Different-Phenotype (%): 33% and 37%
  Total Cell Count: 670 and 592
[4]
  Population Apoptotic (%): 63% and 66%
  Population Fragmented Nuclei (%): 4% and 2%
  Population Healthy Nuclei (%): 89% and 87%
  Population Hoechst High Intensity Objects (%): 9% and 15%
  Population Membrane Permeable-Phenotype (%): 0%
  Population Mitochondria Different-Phenotype (%): 42% and 37%
  Population Mitotic Cells (%): 36% and 33%
  Population Normal (%): 90% and 84%
  Population Pyknosed Nuclei (%): 6% and 9%
  Population Tubulin-Different-Phenotype (%): 63% and 61%
  Total Cell Count: 395 and 403
[5]
  Population Apoptotic (%): 61% and 72%
  Population Fragmented Nuclei (%): 11%
  Population Healthy Nuclei (%): 86%
  Population Hoechst High Intensity Objects (%): 5%
  Population Membrane Permeable-Phenotype (%): 1% and 2%
  Population Mitochondria Different-Phenotype (%): 2% and 4%
  Population Mitotic Cells (%): 38% and 27%
  Population Normal (%): 94%
  Population Pyknosed Nuclei (%): 1%
  Population Tubulin-Different-Phenotype (%): 24% and 25%
  Total Cell Count: 841 and 644
[6]
  Population Apoptotic (%): 73% and 80%
  Population Fragmented Nuclei (%): 5%
  Population Healthy Nuclei (%): 89% and 84%
  Population Hoechst High Intensity Objects (%): 17% and 13%
  Population Membrane Permeable-Phenotype (%): 0%
  Population Mitochondria Different-Phenotype (%): 50% and 55%
  Population Mitotic Cells (%): 26% and 20%
  Population Normal (%): 82% and 86%
  Population Pyknosed Nuclei (%): 5% and 10%
  Population Tubulin-Different-Phenotype (%): 67% and 65%
  Total Cell Count: 329 and 336

— ChEMBL document CHEMBL5303300, “EUbOPEN Chemogenomics Library - Multiplex” (2023)
